Experimental data reported in article PMC4177010 (Cancer chemotherapy and pharmacology, 2014).

Key:
SRC2 = experiment: ChIP at the CYP24A1 promoter in HL-60 cells, SRC2 antibody; assay type: cell-based, human; conditions: 20 nM 1,25(OH)2D3, 18 hours
HTRA = experiment: Human apoptosis antibody array, HL-60 cells; assay type: cell-based; conditions: 1,25(OH)2D3 (20 nM), 18 hours
Summary of the method: (§1)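 Lysates in kit lysis buffer went onto a blocked glass-chip array of 44 apoptosis capture antibodies spotted in duplicate, 18 h at 4 °C. Biotinylated detection antibodies and fluorescent streptavidin were each applied 2 h at room temperature. A fluorescence scan gave spot intensities.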

caspase 7 = experiment: rt-PCR mRNA levels in HL-60 cells; assay type: cell-based, human; conditions: 20 nM 1,25(OH)2D3, 18 hours
IGF-II = experiment: Human apoptosis antibody array, HL-60 cells; assay type: cell-based; conditions: 1,25(OH)2D3 (20 nM), 18 hours
Summary of the method: as §1

HL-60 cells = experiment: Cell proliferation assay; assay type: cell-based, human; conditions: HL-60 treated with VDR siRNA; same concentrations as non-transfected cells
NCoR = experiment: ChIP at the CYP24A1 promoter in HL-60 cells, NCoR antibody; assay type: cell-based, human; conditions: 20 nM 1,25(OH)2D3, 18 hours
Caco2 cells = experiment: Cell proliferation assay; assay type: cell-based, human; conditions: 100 nM 1,25(OH)2D3, 5 days
caspase 3 = experiment: rt-PCR mRNA levels in HL-60 cells; assay type: cell-based, human; conditions: 20 nM 1,25(OH)2D3, 18 hours
CYP3A4 = experiment: rt-PCR mRNA levels in HL-60 cells; assay type: cell-based, human; conditions: 18 hours, 1,25(OH)2D3 (20 nM), PS121912 (3 µM) or a combination thereof
SKOV3 cells = experiment: Cell proliferation assay; assay type: cell-based, human; conditions: 100 nM 1,25(OH)2D3, 5 days
Survivin = experiment: Human apoptosis antibody array, HL-60 cells; assay type: cell-based; conditions: 1,25(OH)2D3 (20 nM), 18 hours
Summary of the method: as §1

C=C1/C(=C\C=C2/CCC[C@]3(C)[C@@H]([C@H](C)CCCC(C)(C)O)CC[C@@H]23)C[C@@H](O)C[C@@H]1O [1,25(OH)2D3, 1,25-dihydroxyvitamin D3]
SRC2 recruitment at the CYP24A1 promoter (SRC2): recruitment of coactivator SRC2
HTRA protein level (HTRA): upregulated
caspase 7 mRNA levels (caspase 7): no change
IGF-II protein level (IGF-II): induced
antiproliferation effect in VDR siRNA treated cells (HL-60 cells): abolished
interaction between VDR and NCoR at the CYP24A1 promoter (NCoR): reduced
antiproliferative effect (Caco2 cells): minor antiproliferative effect
caspase 3 mRNA levels (caspase 3): no change
mRNA levels of CYP3A4 (CYP3A4): not altered
antiproliferative effect (SKOV3 cells): minor antiproliferative effect
Survivin protein level (Survivin): reduced
